Where two headings read alike, the source gives them in different places.
How the values were obtained:
P. falciparum [1] = settings: cited from earlier work
P. falciparum [2] = experiment: Stage-specific inhibitory activity on highly-synchronized parasites; assay type: cell-based, Plasmodium falciparum; settings: 10-fold IC50, synchronized parasites
[3] = tested on: L. infantum promastigotes; experiment: Anti-leishmanial MTT viability assay, L. infantum promastigotes; assay type: cell-based, Leishmania (L.) infantum
P. falciparum (3D7) = experiment: Anti-plasmodial SYBR green assay, P. falciparum 3D7 blood parasites; assay type: cell-based, Plasmodium falciparum
P. falciparum [4] = experiment: In vitro association with artesunate; assay type: cell-based, Plasmodium falciparum; settings: isobologram analysis
[5] = tested on: L. amazonensis promastigotes; experiment: Anti-leishmanial MTT viability assay, L. amazonensis promastigotes; assay type: cell-based, Leishmania (L.) amazonensis
HepG2 = experiment: Cytotoxicity on HepG2 cells; assay type: cell-based; settings: HepG2, 24 h, MTT
T. cruzi epimastigotes = experiment: Anti-T. cruzi MTT viability assay, epimastigotes; assay type: cell-based, Trypanosoma cruzi
HepG2 cells = experiment: HepG2 cell morphology by microscopy after treatment; assay type: cell-based, human; settings: 24 h, concentration 10-fold higher than IC50 (10 μM)
[6] = tested on: intracellular L. (L.) amazonensis amastigotes; experiment: Intracellular L.; assay type: cell-based, Leishmania (L.) amazonensis; settings: for intracellular parasitism (in words): 6.125, 25, 50 or 100 μM, 24 h; for reduction of the amastigote number over the control group: at higher concentrations, 24 h incubation, infected BALB/c macrophages
Outline: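 BALB/c bone-marrow-derived macrophages infected with stationary-phase L. (L.) amazonensis promastigotes (MHOM/BR/1973/M2269) at MOI 10 for 1 h, washed three times with PBS, then held 24 h at 33 °C, 5% CO2. Test compound added at 6.125, 25, 50 or 100 μM for 24 h at 33 °C. Cells washed, MeOH-fixed and stained; amastigotes counted in 300 cells on triplicate coverslips. Percent reduction taken versus untreated infected cells; two independent experiments.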

T. cruzi = settings: cited from earlier work
Leishmania donovani = settings: cited from earlier work
T. brucei rhodesiense = settings: cited from earlier work
[7] = Plasmodium falciparum, 3D7, read-out: P. falciparum (3D7) EC50+/−S.D., 3D7 sensitive strain, SYBR green

Row | SMILES | EC50 (P. falciparum (3D7); [7]) [µM] | anti-plasmodial activity against P. falciparum (in words) (P. falciparum (3D7)) | other results
1 | COC(=O)c1cc(Br)c(Br)[nH]1 |  |  | anti-parasitic activity against P. falciparum (P. falciparum [1]): 7.9 µg/mL
2 | O=C(O)c1cc(Br)c(Br)[nH]1 [4,5-dibromo-1H-pyrrole-2-carboxylic acid] |  |  | anti-parasitic activity against P. falciparum (P. falciparum [1]): 5.8 µg/mL
3 | O=C(NCCCCNCCCNC(=O)c1cc(Br)c(Br)[nH]1)c1cc(Br)c(Br)[nH]1 [Compound 1, pseudoceratidine] | 1.1 ± 0.1 |  | stage-specific inhibitory activity (in words) (P. falciparum [2]): inhibitory activity in the early ring stages; anti-parasitic activity against L. (L.) infantum (in words) [3]: essentially inactive; interaction effect in combination with artesunate (P. falciparum [4]): additive; anti-parasitic activity against L. (L.) amazonensis (in words) [5]: essentially inactive; HepG2 MDL50+/−S.D. (HepG2): 16 ± 1 (14.6 – 17.4) μM; anti-parasitic activity against T. cruzi (in words) (T. cruzi epimastigotes): essentially inactive; toxicity for HepG2 cells by microscopic morphology (HepG2 cells): not toxic
4 | CN(CCCCNC(=O)c1cc(Br)c(Br)[nH]1)CCCNC(=O)c1cc(Br)c(Br)[nH]1 [Compound 16, N-Methyl-pseudoceratidine] | 4 ± 1 | still active | 
5 | [N-]=[N+]=NCC(=O)N(CCCCNC(=O)c1cc(Br)c(Br)[nH]1)CCCNC(=O)c1cc(Br)c(Br)[nH]1 [Compound 17] | > 10 | inactive | anti-parasitic activity against L. (L.) infantum (in words) [3]: inactive; anti-parasitic activity against L. (L.) amazonensis (in words) [5]: inactive; anti-parasitic activity against T. cruzi (in words) (T. cruzi epimastigotes): inactive
6 | O=C(NCCCCCNC(=O)c1cc(Br)c(Br)[nH]1)c1cc(Br)c(Br)[nH]1 [Compound 20] | > 10 | inactive | anti-parasitic activity against L. (L.) amazonensis (in words) [5]: active, but considerably less potent; anti-parasitic activity against T. cruzi (in words) (T. cruzi epimastigotes): good anti-parasitic activity
7 | O=C(NCCCCCCCCNC(=O)c1cc(Br)c(Br)[nH]1)c1cc(Br)c(Br)[nH]1 [Compound 21] | > 10 | inactive | 
8 | O=C(NCCCNCCCCNCCCNC(=O)c1cc(Br)c(Br)[nH]1)c1cc(Br)c(Br)[nH]1 [Compound 23] | 1.9 ± 1.2 | as active as pseudoceratidine | EC50 (P. falciparum (3D7); read-out: P. falciparum (3D7) EC50+/−S.D., 3D7 sensitive strain, SYBR green): 2 ± 1 µM; anti-parasitic activity against L. (L.) amazonensis (in words) [5]: active, but considerably less potent; intracellular parasitism (in words) [6]: reduced in a dose-dependent manner; reduction of the amastigote number over the control group [6]: approximately 80%
9 | O=C(NCCCCCCNCCCCCCNC(=O)c1cc(Br)c(Br)[nH]1)c1cc(Br)c(Br)[nH]1 [Compound 25] | 2 ± 1 | as active as pseudoceratidine | 
10 | O=C(NCCSCCNC(=O)c1cc(Br)c(Br)[nH]1)c1cc(Br)c(Br)[nH]1 [Compound 27] | > 10 | inactive | anti-parasitic activity against L. (L.) amazonensis (in words) [5]: active, but considerably less potent; anti-parasitic activity against T. cruzi (in words) (T. cruzi epimastigotes): weak activity
11 | O=C(NCCCCCNC(=O)c1ccc[nH]1)c1ccc[nH]1 [Compound 28] | > 10 |  | 
12 | O=C(NCCCCNCCCNC(=O)c1ccc[nH]1)c1ccc[nH]1 [Compound 29] | > 10 | completely inactive | 
13 | O=C(NCCCCNCCCNC(=O)c1cc(Br)c[nH]1)c1cc(Br)c[nH]1 [Compound 31, 2,21-debromopseudoceratidine] | 7 ± 1 |  | 
14 | O=C(NCCCCNCCCNC(=O)c1cc(Cl)c(Cl)[nH]1)c1cc(Cl)c(Cl)[nH]1 [Compound 33] | > 10 | completely inactive | 
15 | O=C(NCCCCNCCCNC(=O)c1ccc(F)[nH]1)c1ccc(F)[nH]1 [Compound 35] | > 10 | completely inactive | 
16 | O=C(NCCCCNCCCNC(=O)c1cc2ccccc2[nH]1)c1cc2ccccc2[nH]1 [Compound 38] | > 10 |  | 
17 | O=C(NCCCCNCCCNC(=O)c1nc2ccccc2[nH]1)c1nc2ccccc2[nH]1 [Compound 39] | > 10 |  | 
18 | O=C(NCCCCNCCCNC(=O)c1ccc(Br)s1)c1ccc(Br)s1 [Compound 42] | > 10 |  | anti-parasitic activity against L. (L.) amazonensis (in words) [5]: active, but considerably less potent; intracellular parasitism (in words) [6]: reduced in a dose-dependent manner; reduction of the amastigote number over the control group [6]: approximately 80%
19 | Cc1ccc(C(=O)NCCCCNCCCNC(=O)c2ccc(C)s2)s1 [Compound 43] | > 10 |  | 
20 | O=C(NCCCCNCCCNC(=O)c1cccc(Cl)n1)c1cccc(Cl)n1 [Compound 46] | > 10 |  | 
21 | Cc1cccc(C(=O)NCCCCNCCCNC(=O)c2cccc(C)n2)n1 [Compound 47] | > 10 |  | 
22 | O=C(NCCCCNCCCNC(=O)c1cc(Br)c(Br)o1)c1cc(Br)c(Br)o1 [Compound 50] | 3 ± 1 |  | anti-parasitic activity against L. (L.) amazonensis (in words) [5]: active, but considerably less potent; intracellular parasitism (in words) [6]: reduced in a dose-dependent manner; reduction of the amastigote number over the control group [6]: approximately 80%
23 | Cc1ccc(C(=O)NCCCCNCCCNC(=O)c2ccc(C)o2)o1 [Compound 51] |  | completely inactive | 
24 | Nc1ncc(/C=C/CNC(=O)c2cc(Br)c(Br)[nH]2)[nH]1 [Oroidin] |  |  | anti-parasitic activity against P. falciparum (P. falciparum [1]): 3.9 µg/mL; activity against T. cruzi (in words) (T. cruzi): inactive; activity against Leishmania donovani (in words) (Leishmania donovani): inactive; activity against T. brucei rhodesiense (T. brucei rhodesiense): 17.3 µg/mL
